The source made the active and inactive calls. No cut-off for these calls is given here.
Legend:
[1] = tested on: U-87 MG; test: Reduction of cell adherence in human U87MG cells at 1 uM after 30 mins by toluidine blue staining-based […]; type: functional, U-87MG ATCC; set-up: scale not given: the % may be the effect or the level left
Procedure, shortened: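 U87-MG cells grown in 10% serum, trypsinised, diluted to 100 000 cells/mL in 10% serum medium, then treated 30 min with compound or DMSO. 20 000 cells per well allowed to attach 1 h. Fixed in 4% paraformaldehyde 30 min, stained with 0.1% toluidine blue in 4% PFA 30 min, washed, OD read at 620 nm for attached cells.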

[2] = tested on: U-87 MG; test: Induction of apoptosis in human U87MG cells assessed as late apoptotic cells at 1 uM after 24 hrs by Annexin V-PE/7-AAD staining-based FACS analysis (reference value: 1.59%); type: functional, U-87MG ATCC
[3] = tested on: HCT-116; test: Induction of apoptosis in human HCT116 cells assessed as necrotic cells at 0.3 uM after 24 hrs by Annexin V-PE/7-AAD staining-based FACS analysis (reference value: 0.885%); type: functional
[4] = biological target: T1, Focal adhesion kinase 1 (Homo sapiens, UniProt Q05397); test: Inhibition of FAK phosphorylation at tyrosine 397 in human PC3 cells at 0.1 to 10 uM after 48 hrs by FACEFAK ELISA; type: cell-based; settings: PC-3
T1 sequence (Q05397 2-1052 limits assumed): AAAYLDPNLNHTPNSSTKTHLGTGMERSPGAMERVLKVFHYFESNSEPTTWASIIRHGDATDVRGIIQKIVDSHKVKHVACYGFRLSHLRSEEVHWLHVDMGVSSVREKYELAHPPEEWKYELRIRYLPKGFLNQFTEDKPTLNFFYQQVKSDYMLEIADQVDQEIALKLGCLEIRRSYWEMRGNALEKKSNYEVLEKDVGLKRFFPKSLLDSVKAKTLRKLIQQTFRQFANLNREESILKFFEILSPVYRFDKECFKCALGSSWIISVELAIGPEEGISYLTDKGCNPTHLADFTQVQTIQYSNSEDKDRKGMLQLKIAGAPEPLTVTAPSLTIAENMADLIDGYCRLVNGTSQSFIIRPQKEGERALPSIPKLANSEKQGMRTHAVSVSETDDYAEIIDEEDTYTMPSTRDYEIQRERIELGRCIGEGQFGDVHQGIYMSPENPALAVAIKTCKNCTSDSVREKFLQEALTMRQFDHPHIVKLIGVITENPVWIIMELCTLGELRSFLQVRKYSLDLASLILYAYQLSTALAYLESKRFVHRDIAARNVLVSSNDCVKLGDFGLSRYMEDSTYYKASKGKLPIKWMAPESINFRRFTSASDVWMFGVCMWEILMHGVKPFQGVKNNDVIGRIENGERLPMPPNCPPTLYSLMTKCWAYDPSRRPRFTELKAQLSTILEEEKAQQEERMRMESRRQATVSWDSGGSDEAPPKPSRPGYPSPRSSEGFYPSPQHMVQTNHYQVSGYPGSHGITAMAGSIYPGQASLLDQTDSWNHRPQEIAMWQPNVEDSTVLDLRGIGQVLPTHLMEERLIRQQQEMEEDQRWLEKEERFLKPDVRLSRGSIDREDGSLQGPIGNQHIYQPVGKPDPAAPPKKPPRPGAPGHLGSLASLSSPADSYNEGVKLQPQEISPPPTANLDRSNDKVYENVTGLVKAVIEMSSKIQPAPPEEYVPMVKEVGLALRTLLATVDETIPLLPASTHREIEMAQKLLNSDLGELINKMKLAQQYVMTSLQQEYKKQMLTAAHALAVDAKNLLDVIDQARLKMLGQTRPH
Procedure, shortened: (§1)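 Cells were grown in DMEM with 10% FBS, seeded at 3 × 10^3 per well and treated for 48 h at 0.1, 1 and 10 μM. They were then fixed in 4% formaldehyde and probed with anti-phospho-Tyr397 FAK or total-FAK antibody plus an HRP secondary, read at 450 nm. Signal was normalised to total FAK and to crystal-violet cell number (595 nm). Values are fold decrease versus control, mean of triplicate readings from three independent experiments.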

[5] = tested on: HCT-116; test: Induction of apoptosis in human HCT116 cells assessed as viable cells at 0.3 uM after 24 hrs by Annexin V-PE/7-AAD staining-based FACS analysis (reference value: 93.2%); type: functional; settings: HCT-116, 24 h, read-out: Activity
[6] = tested on: U-87 MG; test: Induction of apoptosis in human U87MG cells assessed as necrotic cells at 1 uM after 24 hrs by Annexin V-PE/7-AAD staining-based FACS analysis (reference value: 1.06%); type: functional, U-87MG ATCC
[7] = tested on: U-87MG ATCC; test: (§2) Inhibition of colony formation in human U87MG cells after 2 weeks by crystal violet staining-based assay; type: functional, cell-based
Procedure, shortened: (§3)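 Seeding: 250 cells per well for HCT-116, 300 for U87MG, MDA-MB-231 and PC-3; incubated overnight, then exposed to a range of concentrations for 2 weeks. Fixed in 4% paraformaldehyde 30 min at room temperature, stained with 0.1% crystal violet. Colonies over 50 cells counted; colony formation rate calculated; IC50 by nonlinear regression.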

[8] = as §2; type: functional, cell-based, U-87MG ATCC; settings: U-87 MG, 336 h; procedure, shortened: as §3
[9] = biological target: T1, Focal adhesion kinase 1; test: Inhibition of FAK phosphorylation at tyrosine 397 in human HCT116 cells at 0.1 to 10 uM after 48 hrs by FACEFAK ELISA; type: cell-based; settings: HCT-116; procedure, shortened: as §1
[10] = tested on: MDA-MB-231; test: Inhibition of colony formation in human MDA-MB-231 cells after 2 weeks by crystal violet staining-based assay; type: functional, cell-based; procedure, shortened: as §3
[11] = tested on: HCT-116; test: Induction of apoptosis in human HCT116 cells assessed as late apoptotic cells at 0.3 uM after 24 hrs by Annexin V-PE/7-AAD staining-based FACS analysis (reference value: 1.22%); type: functional
[12] = Antiproliferative activity against human U87MG cells after 48 hrs by WST-1 assay; type: functional, cell-based, U-87MG ATCC; settings: U-87 MG
Procedure, shortened: (§4)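 Exponentially growing cells in DMEM/10% FBS seeded at 5 × 10^3 per well, left overnight, then exposed 48 h to compounds diluted from DMSO; WST-1 added for 2 h, absorbance at 450 nm (reference 620 nm); viability as ratio to DMSO controls; three independent experiments, triplicate points; IC50 by nonlinear regression (log inhibitor vs normalized response, variable slope).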

[13] = Cell cycle arrest in human HCT116 cells assessed as accumulation at S phase at 0.3 uM after 24 hrs by propidium iodide staining-based flow cytometry (reference value: 17.7%); type: functional; settings: HCT-116
Procedure, shortened: (§5)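 Cells plated at 10^5 per well, left overnight, then exposed 24 h to compound or vehicle; stained 15 min at 37 °C with propidium iodide/Triton buffer; DNA content by flow cytometry, phase distribution fitted by Dean–Jett–Fox; HCT-116 at 0.3–0.5 μM, U87-MG at 0.3–3 μM; significance by unpaired Student's t test; one representative experiment.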

[14] = tested on: U-87 MG; test: Induction of apoptosis in human U87MG cells assessed as viable cells at 1 uM after 24 hrs by Annexin V-PE/7-AAD staining-based FACS analysis (reference value: 96.7%); type: functional, U-87MG ATCC; settings: read-out: Activity
[15] = Cell cycle arrest in human HCT116 cells assessed as accumulation at G0/G1 phase at 0.3 uM after 24 hrs by propidium iodide staining-based flow cytometry (reference value: 63.8%); type: functional; settings: HCT-116; procedure, shortened: as §5
[16] = Cell cycle arrest in human U87MG cells assessed as accumulation at G0/G1 phase at 1 uM after 24 hrs by propidium iodide staining-based flow cytometry (reference value: 61.7%); type: functional; settings: U-87MG ATCC; procedure, shortened: as §5
[17] = biological target: T1, Focal adhesion kinase 1; test: Inhibition of FAK phosphorylation at tyrosine 397 in human U87MG cells at 0.1 to 10 uM after 48 hrs by FACEFAK ELISA; type: cell-based; settings: U-87MG ATCC; procedure, shortened: as §1
[18] = Antiproliferative activity against human PC3 cells after 48 hrs by WST-1 assay; type: functional, cell-based; settings: PC-3, 48 h; procedure, shortened: as §4
[19] = Cell cycle arrest in human U87MG cells assessed as accumulation at S phase at 1 uM after 24 hrs by propidium iodide staining-based flow cytometry (reference value: 16%); type: functional; settings: U-87MG ATCC; procedure, shortened: as §5
[20] = tested on: HCT-116; test: Induction of apoptosis in human HCT116 cells assessed as apoptotic cells at 0.3 uM after 24 hrs by Annexin V-PE/7-AAD staining-based FACS analysis relative to control; type: functional
[21] = Antimigratory activity in human U87MG cells at 1 uM […] by transwell membrane assay; type: functional, U-87MG ATCC
[22] = (§6) Inhibition of colony formation in human PC3 cells after 2 weeks by crystal violet staining-based assay; type: functional, cell-based; settings: PC-3, 336 h; procedure, shortened: as §3
[23] = tested on: PC-3; test: as §6; type: functional, cell-based; procedure, shortened: as §3
[24] = Cell cycle arrest in human HCT116 cells assessed as accumulation at G2/M phase at 0.3 uM after 24 hrs by propidium iodide staining-based flow cytometry (reference value: 14.6%); type: functional; settings: HCT-116; procedure, shortened: as §5
[25] = biological target: T1, Focal adhesion kinase 1; test: Inhibition of FAK phosphorylation at tyrosine 397 in human MDA-MB-231 cells at 0.1 to 10 uM after 48 hrs by FACEFAK ELISA; type: cell-based; procedure, shortened: as §1
[26] = Cell cycle arrest in human U87MG cells at < 1 uM after 24 hrs by propidium iodide staining-based flow cytometry; type: functional; settings: U-87MG ATCC; procedure, shortened: as §5
[27] = tested on: U-87 MG; test: Induction of apoptosis in human U87MG cells assessed as early apoptotic cells at 1 uM after 24 hrs by Annexin V-PE/7-AAD staining-based FACS analysis (reference value: 0.691%); type: functional, U-87MG ATCC
[28] = Cell cycle arrest in human U87MG cells assessed as accumulation at G2/M phase at 1 uM after 24 hrs by propidium iodide staining-based flow cytometry (reference value: 20%); type: functional; settings: U-87MG ATCC; procedure, shortened: as §5
[29] = tested on: HCT-116; test: Induction of apoptosis in human HCT116 cells at < 0.3 uM after 24 hrs by Annexin V-PE/7-AAD staining-based FACS analysis; type: functional, cell-based
[30] = tested on: HCT-116; test: Induction of apoptosis in human HCT116 cells assessed as early apoptotic cells at 0.3 uM after 24 hrs by Annexin V-PE/7-AAD staining-based FACS analysis (reference value: 4.68%); type: functional
[31] = tested on: U-87MG ATCC; test: Antimigratory activity in human U87MG cells after 30 mins by boyden chamber assay; type: functional, cell-based
[32] = Antiproliferative activity against human HCT116 cells after 48 hrs by WST-1 assay; type: functional, cell-based; settings: HCT-116, 48 h; procedure, shortened: as §4
[33] = Cell cycle arrest in human HCT116 cells at < 0.3 uM after 24 hrs by propidium iodide staining-based flow cytometry; type: functional; settings: HCT-116; procedure, shortened: as §5
[34] = tested on: MDA-MB-231; test: Antiproliferative activity against human MDA-MB-231 cells after 48 hrs by WST-1 assay; type: functional, cell-based; settings: MDA-MB-231, 48 h; procedure, shortened: as §4
[35] = (§7) Inhibition of colony formation in human HCT116 cells after 2 weeks by crystal violet staining-based assay; type: functional, cell-based; settings: HCT-116, 336 h; procedure, shortened: as §3
[36] = tested on: HCT-116; test: as §7; type: functional, cell-based; procedure, shortened: as §3

CNC(=O)c1ccccc1Nc1nc(Nc2ccc(N3CCOCC3)cc2OC)ncc1Cl
Activity [1]: 36% | Activity [2]: 0.596% | Activity [3]: 13.1% | inhibition [4]: Active | viability at 0.3 µM [5]: 42.7% | Activity [6]: 0.9% | inhibition [7]: Dose-dependent effect | IC50 [8]: 190 nM | inhibition [9]: Active | inhibition [10]: Dose-dependent effect | IC50 ([10]; MDA-MB-231, 336 h): 1900 nM | Activity [11]: 32% | IC50 [12]: 1200 nM | Activity [13]: 10.4% | viability at 1 µM [14]: 95.4% | Activity [15]: 31.3% | Activity [16]: 49.9% | inhibition [17]: Active | IC50 [18]: 1600 nM | Activity [19]: 7.11% | Activity [20]: 41.8% | Activity [21]: 25.5% | IC50 [22]: 260 nM | inhibition [23]: Dose-dependent effect | Activity [24]: 54.4% | inhibition [25]: Active | Activity [26]: Active | Activity [27]: 3.12% | Activity [28]: 40.8% | Activity [29]: Active | Activity [30]: 12.3% | Activity [31]: Dose-dependent effect | IC50 [32]: 400 nM | Activity [33]: Active | IC50 [34]: 2800 nM | IC50 [35]: 230 nM | inhibition [36]: Dose-dependent effect
